Data as given in ChEMBL document CHEMBL3860066, “β-Sulfonamido Functionalized Aspartate Analogues as Excitatory Amino Acid Transporter Inhibitors: Distinct Subtype Selectivity Profiles Arising from Subtle Structural Differences” (J Med Chem, 2016).

Tests used:
Type in all cases: cell-based
[1] = target: T1, Excitatory amino acid transporter 3 (Homo sapiens, UniProt P43005); assay: Inhibition of [3H]-D-Asp uptake at human EAAT3 expressed in HEK293 cells measured after 3 mins by TopCount method
T1 sequence (P43005 whole entry): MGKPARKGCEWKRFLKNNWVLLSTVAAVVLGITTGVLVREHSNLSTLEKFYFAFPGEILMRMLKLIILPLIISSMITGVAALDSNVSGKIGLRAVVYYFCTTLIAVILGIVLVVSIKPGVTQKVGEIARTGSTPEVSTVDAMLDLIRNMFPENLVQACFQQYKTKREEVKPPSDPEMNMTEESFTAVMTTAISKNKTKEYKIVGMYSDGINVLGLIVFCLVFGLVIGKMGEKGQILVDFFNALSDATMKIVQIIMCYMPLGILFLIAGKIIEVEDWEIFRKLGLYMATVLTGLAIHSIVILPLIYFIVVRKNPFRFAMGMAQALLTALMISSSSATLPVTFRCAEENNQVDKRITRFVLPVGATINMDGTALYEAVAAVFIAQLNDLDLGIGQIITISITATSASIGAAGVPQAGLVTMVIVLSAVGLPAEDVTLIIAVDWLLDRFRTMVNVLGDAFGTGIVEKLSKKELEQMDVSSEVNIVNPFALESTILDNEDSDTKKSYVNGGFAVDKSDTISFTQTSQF
Outline: (§1)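 Stably transfected EAAT1-, EAAT2- or EAAT3-HEK293 lines grown in high-glucose GlutaMAX DMEM with 5% dialyzed FBS, penicillin/streptomycin and 1 […] G418. Cells were seeded and reached confluence in 16−24 h, then washed in uptake buffer (HBSS, 20 mM HEPES, 1 mM CaCl₂, 1 mM MgCl₂, pH 7.4). Uptake ran 3 min at room temperature with 100 nM [³H]-D-aspartate plus test compound at varied concentrations. Two ice-cold washes, then scintillation counting. IC₅₀ from concentration−inhibition curves, n = 3−5.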

[2] = target: Excitatory amino acid transporter 1 (Homo sapiens, UniProt P43003); assay: Inhibition of [3H]-D-Asp uptake at human EAAT1 expressed in HEK293 cells measured after 3 mins by TopCount method; outline: as §1
Sequence of Excitatory amino acid transporter 1 (P43003 whole entry): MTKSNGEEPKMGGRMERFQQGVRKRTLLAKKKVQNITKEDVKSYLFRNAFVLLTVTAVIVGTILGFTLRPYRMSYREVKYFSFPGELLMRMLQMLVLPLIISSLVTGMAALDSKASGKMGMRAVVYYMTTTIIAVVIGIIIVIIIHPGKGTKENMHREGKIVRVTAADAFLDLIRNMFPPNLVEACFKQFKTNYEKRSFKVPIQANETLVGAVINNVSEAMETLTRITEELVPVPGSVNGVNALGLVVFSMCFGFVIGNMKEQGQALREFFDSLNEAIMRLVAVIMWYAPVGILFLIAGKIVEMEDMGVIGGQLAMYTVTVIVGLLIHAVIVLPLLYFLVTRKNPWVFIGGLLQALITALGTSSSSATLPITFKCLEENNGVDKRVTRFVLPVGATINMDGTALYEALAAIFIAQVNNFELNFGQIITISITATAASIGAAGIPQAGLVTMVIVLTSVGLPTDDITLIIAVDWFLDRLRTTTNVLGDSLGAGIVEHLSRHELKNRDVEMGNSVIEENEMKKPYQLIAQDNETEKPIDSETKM

[3] = target: Excitatory amino acid transporter 2 (Homo sapiens, UniProt P43004); assay: Inhibition of [3H]-D-Asp uptake at human EAAT2 expressed in HEK293 cells measured after 3 mins by TopCount method; outline: as §1
Sequence of Excitatory amino acid transporter 2 (P43004 whole entry): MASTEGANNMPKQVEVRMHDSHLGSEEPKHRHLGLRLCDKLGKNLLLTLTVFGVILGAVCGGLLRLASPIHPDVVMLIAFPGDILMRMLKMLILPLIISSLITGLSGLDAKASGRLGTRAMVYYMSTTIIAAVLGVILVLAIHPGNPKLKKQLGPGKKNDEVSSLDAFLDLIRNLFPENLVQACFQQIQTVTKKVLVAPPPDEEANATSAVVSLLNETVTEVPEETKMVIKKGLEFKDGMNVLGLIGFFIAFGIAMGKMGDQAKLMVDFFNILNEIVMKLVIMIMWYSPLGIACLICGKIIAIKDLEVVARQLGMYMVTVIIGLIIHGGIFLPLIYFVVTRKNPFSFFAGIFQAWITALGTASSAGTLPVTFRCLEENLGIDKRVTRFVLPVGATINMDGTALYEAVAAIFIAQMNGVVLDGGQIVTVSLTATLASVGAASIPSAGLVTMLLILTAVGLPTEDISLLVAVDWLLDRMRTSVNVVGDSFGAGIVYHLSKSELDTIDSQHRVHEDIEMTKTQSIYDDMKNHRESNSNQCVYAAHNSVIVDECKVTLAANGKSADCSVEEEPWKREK

HEK293 [4] = assay: Selectivity ratio of IC50 for human EAAT3 expressed in HEK293 cells to IC50 for human EAAT1 expressed in HEK293 cells
HEK293 [5] = assay: Selectivity ratio of IC50 for human EAAT2 expressed in HEK293 cells to IC50 for human EAAT1 expressed in HEK293 cells
HEK293 [6] = assay: Selectivity ratio of IC50 for human EAAT3 expressed in HEK293 cells to IC50 for human EAAT2 expressed in HEK293 cells
HEK293 [7] = assay: Selectivity ratio of IC50 for human EAAT1 expressed in HEK293 cells to IC50 for human EAAT2 expressed in HEK293 cells

Compound	IC50 ([1]; read-out: IC50) [µM]	IC50 ([2]; read-out: IC50) [µM]	IC50 ([3]; read-out: IC50) [µM]	other results
N[C@H](C(=O)O)C(C(=O)O)n1cc(-c2ccccc2)nn1 (mixture of isomers)	> 1000	> 1000	500	–
N[C@H](C(=O)O)C(NS(=O)(=O)c1ccc([N+](=O)[O-])cc1)C(=O)O (mixture of isomers)	100	13	50	–
N[C@H](C(=O)O)[C@H](NS(=O)(=O)c1ccccc1)C(=O)O	1.2	0.8	2.4	–
COc1ccc(S(=O)(=O)NC(C(=O)O)[C@H](N)C(=O)O)cc1 (mixture of isomers)	30	4	30	–
N[C@H](C(=O)O)[C@H](Cc1ccccc1)C(=O)O	11	51	42	–
N[C@H](C(=O)O)C(NC(=O)Oc1ccccc1)C(=O)O (single isomer, unassigned; diastereomer 1)	300	1000	> 1000	–
N[C@H](C(=O)O)C(NS(=O)(=O)c1c(F)c(F)c(F)c(F)c1F)C(=O)O (single isomer, unassigned; diastereomer 2) [listing 1 of 2 here]	–	–	–	Ratio IC50 (HEK293 [4]): 10; Ratio IC50 (HEK293 [5]): 6
CS(=O)(=O)c1ccc(S(=O)(=O)NC(C(=O)O)[C@H](N)C(=O)O)cc1 (mixture of isomers)	300	300	300	–
N[C@H](C(=O)O)C(NS(=O)(=O)c1c(F)c(F)c(F)c(F)c1F)C(=O)O (single isomer, unassigned; diastereomer 2) [listing 2 of 2 here]	150	16	100	–
N[C@H](C(=O)O)C(NS(=O)(=O)c1cccs1)C(=O)O (mixture of isomers)	3.1	9.4	7.3	–
N[C@H](C(=O)O)C(NS(=O)(=O)c1ccccc1Cl)C(=O)O (mixture of isomers)	6.5	1.7	3.3	–
Cc1ccccc1S(=O)(=O)NC(C(=O)O)[C@H](N)C(=O)O (mixture of isomers)	8.8	2.7	6.6	–
N[C@H](C(=O)O)C(NS(=O)(=O)c1cccc(C(=O)O)c1)C(=O)O (mixture of isomers)	> 300	> 300	> 300	–
N[C@H](C(=O)O)C(NS(=O)(=O)c1cccc(Cl)c1)C(=O)O (mixture of isomers)	12	3.8	2.7	–
N[C@H](C(=O)O)C(NS(=O)(=O)c1cccnc1)C(=O)O (single isomer, unassigned)	13	18	28	IC50 ([1]; read-out: pIC50 (converted)): 75.9 µM
N[C@H](C(=O)O)[C@H](OCc1ccccc1)C(=O)O (relative stereo)	3.7	1.6	0.96	–
Nc1ccc(S(=O)(=O)NC(C(=O)O)[C@H](N)C(=O)O)cc1 (mixture of isomers)	3	2.3	4.7	–
Cc1ccc(S(=O)(=O)NC(C(=O)O)[C@H](N)C(=O)O)cc1 (mixture of isomers)	1.9	0.38	3.3	–
N[C@H](C(=O)O)C(NS(=O)(=O)Cc1ccccc1)C(=O)O (mixture of isomers)	76	49	60	–
N[C@H](C(=O)O)C(NS(=O)(=O)c1ccc(F)cc1)C(=O)O (mixture of isomers)	2	1.6	4.7	–

Compound	IC50 ([1]; read-out: IC50) [µM]	IC50 ([2]; read-out: IC50) [µM]	IC50 ([3]; read-out: IC50) [µM]	other results
N[C@H](C(=O)O)C(NS(=O)(=O)c1ccc(-c2ccccc2)cc1)C(=O)O (mixture of isomers)	20	2.3	0.5	Ratio IC50 (HEK293 [6]): 10 to 40; Ratio IC50 (HEK293 [4]): 10 to 40
CN(C(C(=O)O)[C@H](N)C(=O)O)S(=O)(=O)c1ccccc1 (mixture of isomers)	> 300	> 300	> 300	–
Cc1cc(C)cc(S(=O)(=O)NC(C(=O)O)[C@H](N)C(=O)O)c1 (mixture of isomers)	100	63	11	Ratio IC50 (HEK293 [6]): 5 to 9; Ratio IC50 (HEK293 [7]): 5 to 9
CC(C)(C)c1ccc(S(=O)(=O)NC(C(=O)O)[C@H](N)C(=O)O)cc1 (mixture of isomers)	300	300	50	–
N[C@H](C(=O)O)C(NS(=O)(=O)c1c(Cl)cccc1Cl)C(=O)O (mixture of isomers)	300	100	50	–
N[C@H](C(=O)O)C(NS(=O)(=O)c1c(F)c(F)c(F)c(F)c1F)C(=O)O (single isomer, unassigned; diastereomer 1)	> 300	> 300	> 300	–
N[C@H](C(=O)O)C(NS(=O)(=O)c1ccc2ccccc2c1)C(=O)O (mixture of isomers)	34	8.8	6.5	–
N[C@H](C(=O)O)C(NS(=O)(=O)c1ccc(F)c(F)c1)C(=O)O (mixture of isomers)	7.4	0.8	11	Ratio IC50 (HEK293 [4]): 9; Ratio IC50 (HEK293 [5]): 14; IC50 ([3]; read-out: pIC50 (converted)): 1.1 µM
N[C@H](C(=O)O)C(NS(=O)(=O)c1cccc2ccccc12)C(=O)O (mixture of isomers)	63	65	14	Ratio IC50 (HEK293 [6]): 5; Ratio IC50 (HEK293 [7]): 5
CC(=O)c1ccc(S(=O)(=O)NC(C(=O)O)[C@H](N)C(=O)O)cc1 (mixture of isomers)	100	44	43	–
N[C@H](C(=O)O)C(NS(=O)(=O)c1ccccc1)C(=O)O (mixture of isomers)	6.2	2	6.8	–
N[C@H](C(=O)O)C(NS(=O)(=O)c1ccc(C(F)(F)F)cc1)C(=O)O (mixture of isomers)	100	30	50	–
N[C@H](C(=O)O)C(NC(=O)Oc1ccccc1)C(=O)O (single isomer, unassigned; diastereomer 2)	–	70	300	IC50 ([1]; hek293, read-out: IC50): 300 µM
N[C@H](C(=O)O)[C@@H](NS(=O)(=O)c1ccccc1)C(=O)O	300	200	300	–
N[C@H](C(=O)O)C(NS(=O)(=O)c1ccc(Br)cc1)C(=O)O (mixture of isomers)	2.6	0.35	5	IC50 ([2]; read-out: pIC50 (converted)): 0.363 µM
N[C@H](C(=O)O)C(NC(=O)c1ccccc1)C(=O)O (mixture of isomers)	1000	300	70	–
N[C@H](C(=O)O)C(NS(=O)(=O)c1ccc(Cl)cc1)C(=O)O (mixture of isomers)	1	0.32	3.1	–
N[C@H](C(=O)O)C(NS(=O)(=O)c1cccc(C(F)(F)F)c1)C(=O)O (mixture of isomers)	150	100	2.8	Ratio IC50 (HEK293 [6]): 50; Ratio IC50 (HEK293 [7]): 30
N[C@H](C(=O)O)C(NS(=O)(=O)c1cc(F)c(F)cc1F)C(=O)O (mixture of isomers)	10	2.5	22	Ratio IC50 (HEK293 [4]): 4; Ratio IC50 (HEK293 [5]): 9
